In ChEMBL document CHEMBL2150893, “Synthesis of β-ionone derived chalcones as potent antimicrobial agents” (2012):
Converted amounts (≈) assume the structure as drawn. The source made the active and inactive calls. No cut-off for these calls is given here.

Assays:
Saccharomyces cerevisiae = experiment: Antifungal activity against Saccharomyces cerevisiae MTCC 172 after 24 hrs by serial dilution method; assay type: functional; details: MTCC 172, 24 h
Procedure, shortened: (§1)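 Fungal MIC by serial tube dilution. Dilutions of test compounds (1.9–500 µg/ml) were made from stock solution. Each tube held 1 ml nutrient broth and received 20 µl of standard strain culture.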

Pseudomonas aeruginosa = experiment: Antibacterial activity against Pseudomonas aeruginosa MTCC 2642 after 24 hrs by serial dilution method; assay type: functional; details: MTCC 2642, 24 h
Procedure, shortened: (§2)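 Serial tube dilution MIC. Strains were grown in nutrient broth to an OD600 of 0.4-0.6. Compounds were tested at 0.78, 1.56, 3.12, 6.25, 12.5, 25 and 50 µg/ml, each in a separate tube containing 5 ml nutrient broth plus 1 ml compound solution. Tubes were incubated 24 h with shaking at 180 rpm. Growth was followed by optical density at 600 nm.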

Aspergillus niger = experiment: Antifungal activity against Aspergillus niger MTCC 1344 after 24 hrs by serial dilution method; assay type: functional; details: MTCC 1344, 24 h; procedure, shortened: as §1
Bacillus subtilis = experiment: Antibacterial activity against Bacillus subtilis MTCC 2451 after 24 hrs by serial dilution method; assay type: functional; details: MTCC 2451, 24 h; procedure, shortened: as §2
Nannizzia gypsea = experiment: Antifungal activity against Microsporum gypseum MTCC 4490 after 24 hrs by serial dilution method; assay type: functional; details: MTCC 4490, 24 h; procedure, shortened: as §1
Candida albicans = experiment: Antifungal activity against Candida albicans MTCC 3018 after 24 hrs by serial dilution method; assay type: functional; details: MTCC 3018, 24 h; procedure, shortened: as §1
Escherichia coli = experiment: Antibacterial activity against Escherichia coli MTCC 82 after 24 hrs by serial dilution method; assay type: functional; details: MTCC 82, 24 h; procedure, shortened: as §2
[1] = Antifungal activity against Cryptococcus gastricus MTCC 1715 after 24 hrs by serial dilution method; assay type: functional; details: Goffeauzyma gastrica; procedure, shortened: as §1
Staphylococcus aureus = experiment: Antibacterial activity against Staphylococcus aureus MTCC 96 after 24 hrs by serial dilution method; assay type: functional; details: MTCC 96, 24 h; procedure, shortened: as §2
Salmonella typhi = experiment: Antibacterial activity against Salmonella typhi after 24 hrs by serial dilution method; assay type: functional, Salmonella enterica subsp. enterica serovar Typhi; details: Salmonella enterica
Procedure, shortened: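 Serial tube dilution MIC in nutrient broth. Bacteria were grown until OD600 reached 0.4-0.6. Tubes held 5 ml broth plus 1 ml compound at 0.78, 1.56, 3.12, 6.25, 12.5, 25 or 50 µg/ml and were shaken at 180 rpm for 24 h. Initial medium OD was read at 600 nm.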

Klebsiella pneumoniae = experiment: Antibacterial activity against Klebsiella pneumoniae MTCC 530 after 24 hrs by serial dilution method; assay type: functional, organism-based

| Structure (SMILES) | MIC (Saccharomyces cerevisiae) [µg/mL] | MIC (Pseudomonas aeruginosa) [µg/mL] | MIC (Aspergillus niger) [µg/mL] | MIC (Bacillus subtilis) [µg/mL] | MIC (Nannizzia gypsea) [µg/mL] | MIC (Candida albicans) [µg/mL] | MIC (Escherichia coli) [µg/mL] | MIC [1] [µg/mL] | MIC (Staphylococcus aureus) [µg/mL] | MIC (Salmonella typhi) [µg/mL] | Activity (Klebsiella pneumoniae) |
| --- | --- | --- | --- | --- | --- | --- | --- | --- | --- | --- | --- |
| CC1=C(/C=C/C(=O)/C=C/c2ccc([N+](=O)[O-])cc2)C(C)(C)CCC1 | 19.5 (≈ 59.9 µM) | 12.5 (≈ 38.4 µM) | 9.6 (≈ 29.5 µM) | 3.12 (≈ 9.59 µM) | 82 (≈ 252 µM) | 11.2 (≈ 34.4 µM) | 6.25 (≈ 19.2 µM) | 90.4 (≈ 278 µM) | 25 (≈ 76.8 µM) | > 100 |  |
| CC1=C(/C=C/C(=O)/C=C/c2ccccc2Cl)C(C)(C)CCC1 | 12.5 (≈ 39.7 µM) | 12.5 (≈ 39.7 µM) | 33.5 (≈ 106 µM) | 0.78 (≈ 2.48 µM) | 94 (≈ 299 µM) | 11.5 (≈ 36.5 µM) | 1.56 (≈ 4.95 µM) | > 100 | 1.56 (≈ 4.95 µM) | > 100 |  |
| COc1ccc(/C=C/C(=O)/C=C/C2=C(C)CCCC2(C)C)cc1OC |  | 55.5 (≈ 163 µM) |  | 22.5 (≈ 66.1 µM) |  |  | 42 (≈ 123 µM) |  |  | > 100 |  |
| CC1=C(/C=C/C(=O)/C=C/c2cccnc2)C(C)(C)CCC1 | 10.5 (≈ 37.3 µM) | 12.5 (≈ 44.4 µM) | 3.9 (≈ 13.9 µM) | 6.25 (≈ 22.2 µM) | > 100 | 35 (≈ 124 µM) | 12.5 (≈ 44.4 µM) | > 100 | 6.25 (≈ 22.2 µM) | > 100 | inactive |
| COc1ccc(/C=C/C(=O)/C=C/C2=C(C)CCCC2(C)C)cc1 |  |  |  |  |  |  | > 100 |  | 25 (≈ 80.5 µM) | > 100 |  |
| OC(Cn1cncn1)(Cn1cncn1)c1ccc(F)cc1F [FLUCONAZOLE] | 1.9 (≈ 6.2 µM) |  | 1.9 (≈ 6.2 µM) |  | 1.9 (≈ 6.2 µM) | 3.9 (≈ 12.7 µM) |  | 31.2 (≈ 102 µM) |  |  |  |
| O=C(O)c1cn(C2CC2)c2cc(N3CCNCC3)c(F)cc2c1=O [CIPROFLOXACIN] |  | 1.8 (≈ 5.43 µM) |  | 0.75 (≈ 2.26 µM) |  |  | 0.9 (≈ 2.72 µM) |  | 1.2 (≈ 3.62 µM) |  |  |
| CC1=C(/C=C/C(=O)/C=C/C=C/c2ccccc2)C(C)(C)CCC1 | 80 (≈ 261 µM) | > 100 | 25 (≈ 81.6 µM) | 3.12 (≈ 10.2 µM) | > 100 | > 100 | 6.25 (≈ 20.4 µM) | 55.5 (≈ 181 µM) | 6.25 (≈ 20.4 µM) | 50 (≈ 163 µM) | inactive |
| CC1=C(/C=C/C(=O)/C=C/c2ccoc2)C(C)(C)CCC1 | > 100 | > 100 | 61.4 (≈ 227 µM) | 22.5 (≈ 83.2 µM) | > 100 | 74 (≈ 274 µM) | > 100 | 72.5 (≈ 268 µM) |  | 74 (≈ 274 µM) |  |
| COc1cc(/C=C/C(=O)/C=C/C2=C(C)CCCC2(C)C)cc(OC)c1OC |  | 22.5 (≈ 60.7 µM) |  | > 100 |  |  |  |  | 19.5 (≈ 52.6 µM) | 45 (≈ 121 µM) | inactive |
| COc1ccccc1/C=C/C=C/C(=O)/C=C/C1=C(C)CCCC1(C)C | 34 (≈ 101 µM) | 32.5 (≈ 96.6 µM) | 80 (≈ 238 µM) | 25 (≈ 74.3 µM) | 71.5 (≈ 212 µM) | > 100 | > 100 | 19.5 (≈ 58 µM) | > 100 | > 100 |  |
| COC1=CC(=O)C[C@@H](C)[C@]12Oc1c(Cl)c(OC)cc(OC)c1C2=O [GRISEOFULVIN] | 1.9 (≈ 5.39 µM) |  | 1.9 (≈ 5.39 µM) |  | 1.9 (≈ 5.39 µM) | 1.9 (≈ 5.39 µM) |  | 1.9 (≈ 5.39 µM) |  |  |  |
| CC1=C(/C=C/C(=O)/C=C/c2ccc(F)cc2)C(C)(C)CCC1 | 15.6 (≈ 52.3 µM) |  | 15.6 (≈ 52.3 µM) | 25 (≈ 83.8 µM) | > 100 | 12.5 (≈ 41.9 µM) | > 100 | > 100 | 25.5 (≈ 85.5 µM) |  |  |
| CC1=C(/C=C/C(=O)/C=C/c2ccccc2Br)C(C)(C)CCC1 | 3.9 (≈ 10.9 µM) | > 100 | 7.6 (≈ 21.2 µM) | 40.2 (≈ 112 µM) | > 100 | 31.2 (≈ 86.8 µM) |  | > 100 | 25 (≈ 69.6 µM) |  |  |
| CC1=C(/C=C/C(=O)/C=C/c2ccc(C)cc2)C(C)(C)CCC1 | 40.5 (≈ 138 µM) | 65 (≈ 221 µM) | > 100 | 25 (≈ 84.9 µM) | > 100 | 46 (≈ 156 µM) |  | > 100 | > 100 | > 100 |  |
| CC1=C(/C=C/C(=O)/C=C/c2ccccc2[N+](=O)[O-])C(C)(C)CCC1 | 42.5 (≈ 131 µM) | 3.12 (≈ 9.59 µM) | 32.4 (≈ 99.6 µM) | 3.12 (≈ 9.59 µM) | > 100 | > 100 | 12.5 (≈ 38.4 µM) | 58.4 (≈ 179 µM) | 6.25 (≈ 19.2 µM) | 25 (≈ 76.8 µM) | inactive |
| CC1=C(/C=C/C(=O)/C=C/c2ccc(Cl)cc2)C(C)(C)CCC1 | 12.5 (≈ 39.7 µM) | 12.5 (≈ 39.7 µM) | > 100 | 6.25 (≈ 19.9 µM) | > 100 | > 100 | 3.12 (≈ 9.91 µM) | > 100 | 25 (≈ 79.4 µM) | > 100 | inactive |
| CC1=C(/C=C/C(=O)/C=C/c2ccccc2C)C(C)(C)CCC1 | 96 (≈ 326 µM) |  | > 100 | 25 (≈ 84.9 µM) | > 100 | 72 (≈ 245 µM) | 30.5 (≈ 104 µM) | > 100 | > 100 | 55.5 (≈ 188 µM) | inactive |
| CC1=C(/C=C/C(=O)/C=C/c2ccccc2)C(C)(C)CCC1 | 61.5 (≈ 219 µM) | 12.5 (≈ 44.6 µM) | > 100 | 3.12 (≈ 11.1 µM) | > 100 | > 100 | 1.56 (≈ 5.56 µM) | 78 (≈ 278 µM) | 3.12 (≈ 11.1 µM) | 12.5 (≈ 44.6 µM) | inactive |
| CC1=C(/C=C/C(=O)/C=C/c2ccc(Br)cc2)C(C)(C)CCC1 |  | > 100 |  |  |  |  | > 100 |  |  | > 100 |  |
| CC1=C(/C=C/C(=O)/C=C/c2ccccc2F)C(C)(C)CCC1 | 11.4 (≈ 38.2 µM) |  | 9.9 (≈ 33.2 µM) |  | > 100 | 44.5 (≈ 149 µM) | > 100 | > 100 | > 100 | > 100 |  |
| CC1=C(/C=C/C(=O)/C=C/c2cccc3ccccc23)C(C)(C)CCC1 | > 100 |  | 55 (≈ 166 µM) | 25 (≈ 75.6 µM) | 98 (≈ 297 µM) | 71.5 (≈ 216 µM) | 55.5 (≈ 168 µM) | > 100 | 25 (≈ 75.6 µM) |  |  |
| CC1=C(/C=C/C(=O)/C=C/c2ccc(Cl)c(Cl)c2)C(C)(C)CCC1 |  |  |  | 25 (≈ 71.6 µM) |  |  | 22 (≈ 63 µM) |  | 32.5 (≈ 93 µM) | > 100 |  |
| CC1=C(/C=C/C(=O)/C=C/c2ccc(C#N)cc2)C(C)(C)CCC1 | > 100 |  | 52.4 (≈ 172 µM) | > 100 | 90.5 (≈ 296 µM) | 80 (≈ 262 µM) | 37 (≈ 121 µM) | > 100 | 42 (≈ 138 µM) | > 100 |  |
| CC1(C)S[C@@H]2[C@H](NC(=O)[C@H](N)c3ccc(O)cc3)C(=O)N2[C@H]1C(=O)O [AMOXICILLIN] |  | 1 (≈ 2.74 µM) |  | 0.5 (≈ 1.37 µM) |  |  | 0.12 (≈ 0.328 µM) |  | 0.5 (≈ 1.37 µM) | 0.9 (≈ 2.46 µM) |  |
| COc1ccccc1/C=C/C(=O)/C=C/C1=C(C)CCCC1(C)C | 61.4 (≈ 198 µM) | > 100 | 92.5 (≈ 298 µM) | 25 (≈ 80.5 µM) | 88.5 (≈ 285 µM) | > 100 | 31.5 (≈ 101 µM) | > 100 | 22.2 (≈ 71.5 µM) | > 100 |  |
